Laboratory results as given in ChEMBL document CHEMBL3621132, “Discovery of diazepane amide DORAs and 2-SORAs enabled by exploration of isosteric quinazoline replacements” (Bioorg Med Chem Lett, 2015).
Calls of active or inactive are those of the source. The calls are words filed in the database; no cut-off is given here.

Legend:
[1] = species on record: Homo sapiens; experiment: Selectivity ratio of IC50 for human orexin 1 receptor Ile408-Val mutant to IC50 for human orexin 2 receptor
[2] = target: T1, Orexin receptor type 2 (Homo sapiens, UniProt O43614); experiment: Antagonist activity at human orexin 2 receptor expressed in CHO cells assessed as inhibition of orexin-A-induced intracellular calcium level after 60 mins by FLIPR assay; assay type: functional, cell-based
T1 sequence (O43614 whole entry): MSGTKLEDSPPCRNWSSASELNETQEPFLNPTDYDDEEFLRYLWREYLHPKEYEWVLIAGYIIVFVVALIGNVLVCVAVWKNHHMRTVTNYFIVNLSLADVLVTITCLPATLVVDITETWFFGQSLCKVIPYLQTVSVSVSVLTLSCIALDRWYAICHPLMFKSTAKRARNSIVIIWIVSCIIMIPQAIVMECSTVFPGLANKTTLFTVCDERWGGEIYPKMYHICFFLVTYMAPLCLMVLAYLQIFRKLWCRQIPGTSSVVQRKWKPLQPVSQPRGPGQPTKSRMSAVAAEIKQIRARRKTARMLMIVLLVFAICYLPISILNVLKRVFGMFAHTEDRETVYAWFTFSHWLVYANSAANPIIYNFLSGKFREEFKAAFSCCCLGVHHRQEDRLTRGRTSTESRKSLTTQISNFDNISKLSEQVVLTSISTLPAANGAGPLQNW

[3] = Clearance in dog at 0.125 mg/kg, iv; assay type: ADME, organism-based, Canis lupus familiaris; details: in vivo
Method in brief: (§1)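 Intravenous PK in rat (2 mg/kg) and dog (0.125 or 0.5 mg/kg), vehicle 100% DMSO, n = 2. Clearance, Vdss and half-life were determined.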

[4] = target: Orexin receptor type 1 (Homo sapiens) (UniProt O43613); experiment: Binding affinity to human orexin 1 receptor expressed in CHO cells after 3 hrs by radioligand binding assay
[5] = target: Orexin receptor type 2 (Homo sapiens) (UniProt O43614); experiment: Antagonist activity at human orexin 2 receptor expressed in CHO cells assessed as inhibition of orexin-A-induced intracellular calcium level after 60 mins by FLIPR assay; details: 1 h
[6] = AUC in satellite rat sleep model at 30 mg/kg, po; assay type: ADME, organism-based; details: in vivo
Method in brief: (§2)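 Satellite rats from the sleep study were given 30 mg/kg orally as the free base in 20% Vitamin E TPGS in water (n = 3). Plasma AUC, Cmax and Tmax were measured over the sleep experiment.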

[7] = Tmax in satellite rat sleep model at 30 mg/kg, po; assay type: ADME, organism-based; details: in vivo; method in brief: as §2
[8] = Cmax in satellite rat sleep model at 30 mg/kg, po; assay type: ADME, organism-based; design: dose 30 mg/kg, route oral; details: in vivo; method in brief: as §2
[9] = test system: Rattus norvegicus; experiment: Anti-insomnia activity in rat sleep model assessed as reduction of active wake at 30 mg/kg, po up to 2 hrs; assay type: functional, organism-based
[10] = test system: Rattus norvegicus; experiment: Anti-insomnia activity in rat sleep model assessed as increase in slow wave at 30 mg/kg, po up to 2 hrs; assay type: functional, organism-based
[11] = test system: Rattus norvegicus; experiment: Anti-insomnia activity in rat sleep model assessed as increase in REM sleep at 30 mg/kg, po up to 2 hrs; assay type: functional, organism-based
[12] = species on record: Rattus norvegicus; experiment: Ex vivo receptor occupancy at human OX2R expressed in transgenic rat at plasma concentration of 0.35 uM; assay type: functional
[13] = target: Orexin receptor type 2 (Homo sapiens) (UniProt O43614); experiment: Binding affinity to human orexin 2 receptor expressed in CHO cells after 3 hrs by radioligand binding assay
[14] = Tmax in mouse at 300 mg/kg, po; assay type: ADME, organism-based; details: in vivo
Method in brief: (§3)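 Mice were dosed orally at 300 mg/kg as the free base in 20% Vitamin E TPGS in water, during the active phase of the sleep study. Cmax and Tmax were taken from plasma.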

[15] = Cmax in mouse at 300 mg/kg, po; assay type: ADME, organism-based; design: dose 300 mg/kg, route oral; details: in vivo; method in brief: as §3
[16] = Volume of distribution at steady state in dog at 0.5 mg/kg, iv; assay type: ADME, organism-based, Canis lupus familiaris; details: in vivo, read-out: Vdss; method in brief: as §1
[17] = Half life in dog at 0.5 mg/kg, iv; assay type: ADME, organism-based, Canis lupus familiaris; details: in vivo; method in brief: as §1
[18] = Clearance in dog at 0.5 mg/kg, iv; assay type: ADME, organism-based, Canis lupus familiaris; details: in vivo; method in brief: as §1
[19] = Plasma protein binding in dog; assay type: ADME, cell-free, Canis lupus familiaris; details: read-out: PPB (converted)
[20] = Plasma protein binding in rat; assay type: ADME, cell-free; details: read-out: PPB (converted)
[21] = Plasma protein binding in human; assay type: ADME, cell-free; details: read-out: PPB (converted)
[22] = test system: P-glycoprotein; experiment: Permeability of the compound assessed as human p-glycoprotein-mediated permeability ratio from basolateral to apical direction; assay type: ADME; details: not told
[23] = test system: P-glycoprotein; experiment: Permeability of the compound assessed as rat p-glycoprotein-mediated permeability ratio from basolateral to apical direction; assay type: ADME; details: not told
[24] = Apparent permeability of the compound assessed […] by cell based assay; assay type: physicochemical
[25] = Lipophilicity, log D of the compound by HPLC analysis; assay type: physicochemical
[26] = Clearance in rat at 2 mg/kg, iv; assay type: ADME, organism-based; details: in vivo; method in brief: as §1
[27] = Volume of distribution at steady state in rat at 2 mg/kg, iv; assay type: ADME, organism-based; details: in vivo, read-out: Vdss; method in brief: as §1
[28] = Half life in rat at 2 mg/kg, iv; assay type: ADME, organism-based; details: in vivo; method in brief: as §1
[29] = AUC in rat at 10 mg/kg, po; assay type: ADME, organism-based; details: in vivo
[30] = Tmax in rat at 10 mg/kg, po; assay type: ADME, organism-based; details: in vivo
Method in brief: (§4)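 Rats were dosed orally at 10 mg/kg in 100% PEG200 (n = 2), as the free base or the hydrochloride salt. AUC, Tmax, Cmax and bioavailability (F) were derived from plasma levels.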

[31] = Cmax in rat at 10 mg/kg, po; assay type: ADME, organism-based; design: dose 10 mg/kg, route oral; details: in vivo; method in brief: as §4
[32] = Oral bioavailability in rat at 10 mg/kg; assay type: ADME, organism-based; details: in vivo; method in brief: as §4
[33] = AUC in dog at 3 mg/kg, po; assay type: ADME, organism-based, Canis lupus familiaris; details: in vivo
[34] = Tmax in dog at 3 mg/kg, po; assay type: ADME, organism-based, Canis lupus familiaris; details: in vivo
Method in brief: (§5)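 Oral dosing in dogs at 3 mg/kg as the free base in 20% Vitamin E TPGS in water (n = 2). AUC, Tmax, Cmax and oral bioavailability were determined from plasma.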

[35] = Cmax in dog at 3 mg/kg, po; assay type: ADME, organism-based, Canis lupus familiaris; design: dose 3 mg/kg, route oral; details: in vivo; method in brief: as §5
[36] = Oral bioavailability in dog at 3 mg/kg; assay type: ADME, organism-based, Canis lupus familiaris; details: in vivo; method in brief: as §5
[37] = Volume of distribution at steady state in dog at 0.125 mg/kg, iv; assay type: ADME, organism-based, Canis lupus familiaris; details: in vivo, read-out: Vdss; method in brief: as §1
[38] = Half life in dog at 0.125 mg/kg, iv; assay type: ADME, organism-based, Canis lupus familiaris; details: in vivo; method in brief: as §1
[39] = Oral bioavailability in satellite rat sleep model at 30 mg/kg; assay type: ADME, organism-based; details: in vivo; method in brief: as §2
[40] = species on record: Rattus norvegicus; experiment: Ex vivo receptor occupancy at human OX2R expressed in transgenic rat at plasma concentration of 1 uM; assay type: functional
[41] = test system: Liver microsome; experiment: Bioactivation of compound in human liver microsomes assessed as AUC of GSH-adduct formation at 10 uM after 60 mins by HRMS analysis relative to labetalol; details: 1 h
[42] = test system: Liver microsome; experiment: Bioactivation of compound in rat liver microsomes assessed as AUC of GSH-adduct formation at 10 uM after 60 mins by HRMS analysis relative to labetalol; details: 1 h

COc1ncc(C(F)(F)F)c(N2CC[C@@H](C)N(C(=O)c3ccccc3-n3nccn3)CC2)n1
Ratio IC50 [1]: 7
IC50 [2]: 245 nM

Cc1ccc(-n2nccn2)c(C(=O)N2CCN(c3ncc(Cl)c(C)n3)CC[C@H]2C)c1
IC50 [2]: 20 nM
clearance [3]: 9 mL/min/kg
Ki [4]: 6.1 nM
IC50 [5]: 20 nM

C[C@@H]1CCN(c2ncc3cc(F)ccc3n2)CCN1C(=O)c1ccccc1-n1nccn1
clearance [3]: 3 mL/min/kg
AUC [6]: 4.5 µM·h
Tmax [7]: 1.3 h
Cmax [8]: 2000 nM
Activity [9]: Active
Activity [10]: Active
Activity [11]: Active
Activity [12]: 90%

Cc1nc(N2CC[C@@H](C)N(C(=O)c3ccccc3-n3nccn3)CC2)ncc1C(F)(F)F
IC50 [2]: 19 nM
clearance [3]: 5 mL/min/kg
Ki [4]: 11 nM
IC50 [5]: 19 nM

C[C@@H]1CCN(c2nc(Cl)ncc2Cl)CCN1C(=O)c1ccccc1-n1nccn1
IC50 [2]: 25 nM
Ki [13]: 1.1 nM
Ki [4]: 850 nM

C[C@@H]1CCN(c2nc(Cl)ncc2C(F)(F)F)CCN1C(=O)c1ccccc1-n1nccn1
IC50 [2]: 72 nM
Ki [4]: 1100 nM
IC50 [5]: 72 nM

Cc1ncc(Cl)c(N2CC[C@@H](C)N(C(=O)c3ccccc3-n3nccn3)CC2)n1
Tmax [14]: 1 h
Cmax [15]: 18000 nM
Vd [16]: 0.8 L/kg
half-life [17]: 0.9 h
clearance [18]: 15 mL/min/kg
fraction unbound [19]: 0.05
fraction unbound [20]: 0.12
fraction unbound [21]: 0.05
IC50 [2]: 48 nM
efflux ratio [22]: 0.7
efflux ratio [23]: 1.5
Papp [24]: 34 ×10⁻⁶ cm/s
logD [25]: 2.8
clearance [26]: 118 mL/min/kg
Vd [27]: 7 L/kg
half-life [28]: 3.2 h
AUC [29]: 1.2 µM·h
Tmax [30]: 0.4 h
Cmax [31]: 900 nM
bioavailability [32]: 35%
AUC [33]: 1.8 µM·h
Tmax [34]: 0.4 h
Cmax [35]: 1300 nM
bioavailability [36]: 19%
Ki [13]: 3.6 nM
Ki [4]: 1800 nM

Cc1ncc(C)c(N2CC[C@@H](C)N(C(=O)c3ccccc3-n3nccn3)CC2)n1
IC50 [2]: 82 nM
Ki [4]: 3600 nM

Cc1ccc(-n2nccn2)c(C(=O)N2CCN(c3ncc(C(F)(F)F)c(C)n3)CC[C@H]2C)c1
IC50 [2]: 85 nM
clearance [3]: 10 mL/min/kg
Ki [13]: 0.5 nM
Ki [4]: 1.6 nM

Cc1ncc(C(F)(F)F)c(N2CC[C@@H](C)N(C(=O)c3ccccc3-n3nccn3)CC2)n1
IC50 [2]: 88 nM
Ki [13]: 31 nM
Ki [4]: 4200 nM
IC50 [5]: 88 nM

Cc1cnc(Cl)nc1N1CC[C@@H](C)N(C(=O)c2ccccc2-n2nccn2)CC1
IC50 [2]: 42 nM
Ki [13]: 2.6 nM
Ki [4]: 760 nM

Cc1ccc(-n2nccn2)c(C(=O)N2CCN(c3ncc(C(F)(F)F)c(Cl)n3)CC[C@H]2C)c1
IC50 [2]: 140 nM
clearance [3]: 15 mL/min/kg
Ki [13]: 0.6 nM
Ki [4]: 0.7 nM
IC50 [5]: 140 nM

COc1nc(N2CC[C@@H](C)N(C(=O)c3cc(C)ccc3-n3nccn3)CC2)ncc1C
IC50 [2]: 31 nM
Ki [13]: 0.6 nM
Ki [4]: 14 nM
IC50 [5]: 31 nM

COc1nc(N2CC[C@@H](C)N(C(=O)c3cc(C)ccc3-n3nccn3)CC2)ncc1C(F)(F)F
fraction unbound [19]: 0.005
fraction unbound [20]: 0.05
fraction unbound [21]: 0.04
IC50 [2]: 27 nM
clearance [3]: 3 mL/min/kg
Papp [24]: 28 ×10⁻⁶ cm/s
logD [25]: 3.4
clearance [26]: 37 mL/min/kg
Vd [27]: 2.5 L/kg
half-life [28]: 1.1 h
Vd [37]: 0.4 L/kg
half-life [38]: 2.4 h
AUC [29]: 0.6 µM·h
Tmax [30]: 3 h
Cmax [31]: 200 nM
bioavailability [32]: 8%
AUC [33]: 9.9 µM·h
Tmax [34]: 0.6 h
Cmax [35]: 2300 nM
bioavailability [36]: 23%
AUC [6]: 5.5 µM·h
Tmax [7]: 0.8 h
Cmax [8]: 2500 nM
bioavailability [39]: 19%
Activity [9]: Active
Activity [10]: Active
Activity [11]: Active
Activity [40]: 83%
Ki [4]: 1.5 nM
IC50 [5]: 27 nM

Cc1ccc(-n2nccn2)c(C(=O)N2CCN(c3nc4cc(Cl)ccc4o3)CC[C@H]2C)c1 [SUVOREXANT]
Activity [41]: > 95%
Activity [42]: > 95%

C[C@@H]1CCN(c2ncc(C(F)(F)F)c(Cl)n2)CCN1C(=O)c1ccccc1-n1nccn1
IC50 [2]: 88 nM
Ki [4]: 5.1 nM
IC50 [5]: 88 nM

Cc1ccc(-n2nccn2)c(C(=O)N2CCN(c3ncc(C)c(Cl)n3)CC[C@H]2C)c1
IC50 [2]: 28 nM
clearance [3]: 8 mL/min/kg
Ki [13]: 0.4 nM
Ki [4]: 3.9 nM
IC50 [5]: 28 nM

COc1nc(N2CC[C@@H](C)N(C(=O)c3ccccc3-n3nccn3)CC2)ncc1C(F)(F)F
IC50 [2]: 21 nM
clearance [3]: 3 mL/min/kg
Ki [13]: 0.7 nM
Ki [4]: 6.3 nM
IC50 [5]: 21 nM
